# An excerpt weighted towards active compounds, which were near 1.8% of everything screened.
# FLuc inhib CS = inhibits firefly luciferase, flagging false hits in luciferase inhibition screens. P08659. ATPLite firefly luciferase biochemical luminescence, 10 min. inhibition, % at 10 µM. 1.5% of 200,000 active;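 active = inhibition above about 50% when tested at 10 µM, limit read from the data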
# Target sequence (P08659 whole entry, looked up): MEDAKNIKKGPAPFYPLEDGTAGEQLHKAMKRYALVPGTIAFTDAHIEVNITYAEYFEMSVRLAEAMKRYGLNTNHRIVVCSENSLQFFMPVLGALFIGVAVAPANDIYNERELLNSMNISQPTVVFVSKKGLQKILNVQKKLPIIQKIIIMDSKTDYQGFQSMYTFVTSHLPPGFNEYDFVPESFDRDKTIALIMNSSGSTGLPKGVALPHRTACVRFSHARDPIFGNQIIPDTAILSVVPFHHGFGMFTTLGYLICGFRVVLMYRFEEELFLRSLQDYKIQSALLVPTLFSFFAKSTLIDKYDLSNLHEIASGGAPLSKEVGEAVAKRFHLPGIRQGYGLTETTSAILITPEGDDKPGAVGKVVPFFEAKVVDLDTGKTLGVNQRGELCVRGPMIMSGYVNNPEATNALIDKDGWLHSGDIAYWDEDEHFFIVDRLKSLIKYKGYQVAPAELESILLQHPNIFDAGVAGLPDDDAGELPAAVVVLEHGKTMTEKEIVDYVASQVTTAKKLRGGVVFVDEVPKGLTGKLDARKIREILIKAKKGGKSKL
# PPC-1+TRAIL kill = kills PPC-1 cancer cells in the presence of TRAIL | PPC-1 cells + TRAIL, ATPLite viability luminescence | cell killing (% activity), % at 4 µM or 5 µM | 0.41% of 220,000 active;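 active = cell killing above 50% in the first pass at 4 µM, then a duplicate retest at 5 µM averaging 50% or more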;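 note: plate controls were cells with TRAIL plus DMSO for no effect and medium-only wells lacking cells for full effect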
# beta cell repl = inducers of beta-cell replication in MIN6 cells; 0.29% of 330,000 active; proliferation, % at 10 µM; MIN6 cells proliferation, ATPlite luminescence, 48 h; cells starved in 0.2% serum; 100% = growth in 10% serum; AID 2380;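 active = compounds whose signal lies at least 3.5 SD above the mean of all wells on their plate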;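 note: 0% = DMSO-treated cells in low-serum medium and 100% = 10% serum control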
# FLuc act counter = affects firefly luciferase, flagging false hits in luciferase stimulation screens | P08659 | ATPlite luciferase biochemical, luminescence, 10 min; 0 = ATP-free wells, 1 = DMSO control | activation factor at 10 µM | 200,000 tested, under 10 active;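 active = luciferase activation factor, scaled between plate controls, of at least 2 with compound at 10 µM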
#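 Assay system – cell-free luciferase reagent · Medium – PBS-based ATP solution · Dosing – test compounds dosed from 2 mM stocks in 100% DMSO · Timing – 10 min, room temperature · Technique – light output (luminescence) · Measure – luminescence gain marking luciferase activators · Controls – No-ATP low control, compound-free enzyme-plus-ATP high control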
# TRAIL sens C8 = caspase-8 TRAIL sensitization; AID 624354; NB7+C8 cells + TRAIL, ATPlite viability luminescence; 1% of 360,000 active; inhibition (viability loss, TRAIL sensitization), % at 10 µM;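 active = compounds causing at least 50% loss of cell viability in the single-dose screen, relative to plate controls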
# hiPSC survival = enhancers of human iPSC single-cell survival. hiPSC single-cell survival, ATPlite luminescence; 100% = ROCK inhibitor wells, 0% = DMSO. AID 602274. 0.044% of 360,000 active. survival enhancement, % at 20 µM; in the data active = survival enhancement above about 18%;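 note: cells exposed to compounds for 16 hours before the ATP read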
# An asterisk follows results filed as active; . = no result given.
SMILES,FLuc inhib CS,PPC-1+TRAIL kill,beta cell repl,FLuc act counter,TRAIL sens C8,hiPSC survival
COc1ccc(CNC(=O)N2CCN(C(=O)c3ccccc3)CC2)cc1,.,.,-5.0,.,5.4,0.4
Cc1ccc(/C([O-])=C(/C(=S)Nc2ccc(SC(F)F)cc2)[n+]2ccccc2)cc1[N+](=O)[O-],-5.7,19.4,-4.9,1.1,3.8,0.4
Cc1cccc(/C(N)=N/OC(=O)c2ccc(F)cc2)c1,96.6*,13.0,-5.2,0,7.6,-1.7
CCOC(=O)c1sc2nc(-c3cccnc3)ccc2c1N,77.0*,41.7,-4.5,0.2,58.5*,-0.8
Cc1cc2ncc(-c3ccc(Cl)cc3)c(N)n2n1,57.7*,27.8,-2.4,0.4,34.9,-3.9
COc1ccc2[nH]c(-c3ccc(C)cc3)cc(=O)c2c1,93.4*,72.7*,-7.3,0.1,84.5*,-4.8
CCCN(C(=O)CSc1n[nH]c(-c2ccc(OC)cc2)n1)c1c(N)n(Cc2ccccc2)c(=O)[nH]c1=O,.,.,-4.5,.,21.5,-0.1
COc1ccc(/C=C2/SC(=S)N(n3c(C)ccc3C)C2=O)cc1,1.9,26.9,-2.8,1,61.5*,-2.5
NC(=O)c1sc2nc(-c3cccnc3)ccc2c1N,.,11.0,-1.5,.,18.0,-0.6
Cc1cc(N)n2nc(C)c(-c3ccc(Cl)cc3)c2n1,-5.7,16.6,-1.4,1.1,-12.6,-1.1
Cc1ccc(S(=O)(=O)NCc2nnnn2-c2ccc(F)cc2)cc1,.,.,.,.,-6.9,-1.4
C/C(=N\NC(=O)c1cc(C(C)C)[nH]n1)c1ccncc1,.,.,-2.3,.,10.5,-0.5
CN(C)c1ccc(S(=O)(=O)NCC(=O)NCCC2=CCCCC2)cc1[N+](=O)[O-],.,.,0.6,.,-5.3,-1.4
Cc1ccc(NC(=O)c2ccc3nsnc3c2)c(Cl)c1,.,.,-6.0,.,58.2*,-0.7
Cc1nc(-c2ccc(NC(=O)C3CCCCC3)cc2)cs1,42.8,28.0,-3.1,0.6,29.1,-1.6
CC(C)(C)c1ccc(-c2nc3cc(N)ccc3o2)cc1,.,.,-4.2,.,71.7*,-0.8
Cc1ccc(CN(C)C(=O)c2cccc(S(=O)(=O)N3CCc4ccccc4C3)c2)o1,.,.,2.4,.,1.8,-0.2
O=C(NC(=S)N1CCc2ccccc21)c1ccccc1Cl,.,.,0.8,.,22.6,0.0
CCCCCCCn1ccc(=N)cc1,-6.0,5.4,-3.9,1.1,34.6,0.8
COc1ccc(NC(=S)N2CCN(C(=O)c3ccccc3)CC2)cc1,-0.4,4.0,-2.2,1,1.5,2.5
Cc1ccc(NC(=O)c2ccc3c(c2)OCCO3)cc1C,.,.,0.0,.,76.2*,-0.6
C=C1CCC2C(C)(C)[C@H](O)CC[C@@]2(C)[C@@H]1COc1cc(=O)oc2ccccc12 (some centres undefined),-7.0,-0.3,-4.8,1.1,8.7,-1.9
COc1ccc2c(c1OC)C(=O)N1C2SC[C@H]1C(=O)NC1CCCC1 (some centres undefined),.,.,-4.9,.,-8.7,-0.4
Cc1cc(NC(=O)NC(=O)c2ccc(F)cc2F)n[nH]1,53.2*,27.9,-2.6,0.5,23.1,-0.7
CCn1c(/C=C/c2cc[n+](C)cc2)nc2ccccc21,.,.,-2.1,.,14.7,0.5
SMILES,FLuc inhib CS,PPC-1+TRAIL kill,beta cell repl,FLuc act counter,TRAIL sens C8,hiPSC survival
O=C(c1ccc(Cl)cc1)N1CCCCC(Sc2nnc(-c3ccc4c(c3)OCO4)o2)C1=O (centres undefined),28.9,47.7,-4.9,0.7,68.7*,-2.3
O=C(Cc1ccc(NC(=O)C2CCN(C(=O)C3CCCCC3)CC2)cc1)Nc1cccc(C(=O)N2CCCCC2)c1,.,.,.,.,-0.4,0.7
Cc1ccc(C(=O)/C=C/NCc2ccc(F)cc2)cc1,2.1,5.6,-0.8,1,-9.4,-2.9
C(=N\Nc1nc2ccccc2[nH]1)/c1c[nH]c2ccccc12,29.8,-17.2,-3.6,0.7,-15.9,-1.4
Cc1nnc(NC(=O)c2nc(S(=O)(=O)Cc3ccccc3C)ncc2Cl)s1,.,.,-8.0,.,96.8*,-0.1
COc1ccc(CC(=O)Nc2cccc(-c3nnc(-c4ccc(C)cc4)o3)c2)cc1OC,15.5,16.3,-1.3,0.8,90.1*,-3.4
COc1ccc(C2CC(c3ccc(Br)cc3)=NN2C(=O)CSC2=NN3CCCC(=O)N=C3S2)cc1 (centres undefined),.,.,-7.8,.,93.3*,-0.4
COc1cccc(/C=N/Nc2ccc([N+](=O)[O-])cn2)c1O,.,.,-5.2,.,59.8*,-0.4
O=S1(=O)CC(N2CCSCC2)CN1Cc1cn(Cc2ccc(C(F)(F)F)cc2)nn1 (centres undefined),.,.,.,.,-0.1,0.4
O=[N+]([O-])c1cccc(C=NNc2ccc3ccccc3n2)c1O,.,.,.,.,57.0*,-1.5
Cc1cc(C(=O)N2CCC2(C)C(=O)NCC(C)(C)C)nn1C (centres undefined),.,.,.,.,1.7,-0.8
O=C(NCCc1ccccc1)c1ccc2c(c1)OCCO2,.,.,-7.1,.,82.8*,-0.6
CCCNC(=O)COC(=O)c1ccccc1C(=O)c1ccc(Cl)c([N+](=O)[O-])c1,-8.6,7.3,-5.6,1.1,-9.2,19.8*
CC(C)c1ccc2oc3nc(N)c(C(=O)O)cc3c(=O)c2c1,94.8*,83.4*,-7.9,0.1,.,.
COc1cccc2oc3cc(C#Cc4ccccn4)ccc3c(=O)c12,.,.,-2.4,.,.,.
COc1ccc(CC(=O)Nc2cccc(-c3nnc(-c4ccccc4)o3)c2)cc1OC,1.3,23.9,.,1,56.2*,0.5
COc1cccc(/C=N/NC(=O)C(C)n2nc(C)c([N+](=O)[O-])c2C)c1O (centres undefined),24.4,4.0,0.0,0.8,54.9*,-0.2
COc1cc(C(=O)NCCN2C(=O)S/C(=C\c3ccc(F)cc3)C2=O)ccc1OCC(=O)N1CCOCC1,.,9.8,-2.8,.,.,.
N#Cc1c(N)n(-c2ccc(N)cc2)c2nc3ccccc3nc12,.,19.3,1.3,.,-3.1,-0.4
COc1ccc(OC)c(-n2c(=S)[nH]c3c(sc(=S)n3-c3ccccc3)c2=O)c1,1.6,20.8,3.2,1,2.4,0.4
CCOC(=O)c1c(CSc2ccccc2)n(C)c2ccc(O)c(CN3CCOCC3)c12,0.6,29.6,-2.8,1,21.2,4.7
C=CCOc1ccccc1CNc1ccc2c(c1)OCCO2,74.4*,39.0,-5.8,0.3,58.7*,-0.8
COC(=O)C1=C(C)N(Cc2ccccc2)C(=NCc2cccc(Cl)c2)N[C@H]1c1cccc(F)c1,.,.,-6.1,.,80.8*,-3.1
COC1=CC(=O)c2nc(Cl)ccc2C1=O,.,.,.,.,94.6*,-1.7
CC(C)C(=O)Nc1ccccc1C(=O)OCC(=O)c1ccc2c(c1)OCCO2,61.9*,2.9,0.0,0.4,5.3,-0.2
CSc1nnc(NC(=O)c2nc(S(=O)(=O)Cc3cccc(C)c3)ncc2Cl)s1,.,.,-4.6,.,84.3*,0.0
c1csc(-c2cn3ccc4ccccc4c3n2)c1,53.1*,17.3,-4.2,0.5,34.4,-1.6
